From ChEMBL document CHEMBL1158842, “Antiproliferative triterpene saponins from Entada africana” (J Nat Prod, 2006)

What was measured:
HEK293 = assay: Antiproliferative activity against HEK293 cells after 72 hrs by MTT conversion assay; type: cell-based, Homo sapiens
In short: (§1)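 Cells (3.4 × 10^4 per well) adhered 2 h at 37 °C, 5% CO2; medium replaced with fresh medium and 1:4 serial dilutions of test compound added, then incubated 72 h; 6-mercaptopurine serial dilutions in some experiments. Viability by MTT conversion, OD read at 620 nm; % dead cells = 100 − (OD treated/OD control) × 100.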

J774.A1 = assay: Antiproliferative activity against mouse J774A1 cells after 72 hrs by MTT conversion assay; type: cell-based; conditions: J774.A1, 72 h; in short: as §1
WEHI-164 = assay: Antiproliferative activity against mouse WEHI164 cells after 72 hrs by MTT conversion assay; type: functional, cell-based; in short: as §1
[1] = Homo sapiens, HEK293, 72 h, read-out: IC50
[2] = Mus musculus, WEHI-164, 72 h, read-out: IC50

SMILES | IC50 (HEK293; hek293) | IC50 (J774.A1) [nM] | IC50 (WEHI-164; wehi-164) | IC50 (HEK293; [1]) [nM] | IC50 (WEHI-164; [2]) [nM]
CC(=O)N[C@H]1[C@H](O[C@H]2CC[C@]3(C)[C@H]4CC=C5[C@@H]6CC(C)(C)CC[C@]6(C(=O)O[C@@H]6O[C@H](COC(C)=O)[C@@H](O)[C@H](O[C@@H]7OC[C@@H](O)[C@H](O)[C@H]7O)[C@H]6O[C@@H]6OC[C@@H](O)[C@H](O[C@@H]7OC[C@](O)(CO)[C@H]7O)[C@H]6O)[C@H](O)C[C@@]5(C)[C@]4(C)CC[C@H]3C2(C)C)O[C@H](CO[C@@H]2OC[C@H](O)[C@H](O[C@@H]3OC[C@@H](O)[C@H](O)[C@H]3O)[C@H]2O)[C@@H](O[C@@H]2O[C@H](CO)[C@@H](O)[C@H](O)[C@H]2O)[C@@H]1O | Not Traceable | 2900 | Not Traceable |  | 
C=C[C@@](C)(O)CC/C=C(\C)C(=O)O[C@@H]1[C@@H](OC(=O)/C=C/c2ccccc2)[C@H](O[C@H]2[C@H](O)[C@@H](COC(C)=O)O[C@@H](OC(=O)[C@]34CCC(C)(C)C[C@H]3C3=CC[C@@H]5[C@@]6(C)CC[C@H](O[C@@H]7O[C@H](CO[C@@H]8OC[C@H](O)[C@H](O[C@@H]9OC[C@@H](O)[C@H](O)[C@H]9O)[C@H]8O)[C@@H](O[C@@H]8O[C@H](CO)[C@@H](O)[C@H](O)[C@H]8O)[C@H](O)[C@H]7NC(C)=O)C(C)(C)[C@@H]6CC[C@@]5(C)[C@]3(C)C[C@H]4O)[C@@H]2O[C@@H]2OC[C@@H](O)[C@H](O[C@@H]3OC[C@](O)(CO)[C@H]3O)[C@H]2O)OC[C@H]1O |  | 840 |  | 360 | 380
CC(=O)N[C@H]1[C@H](O[C@H]2CC[C@]3(C)[C@H]4CC=C5[C@@H]6CC(C)(C)CC[C@]6(C(=O)O[C@@H]6O[C@H](CO)[C@@H](O)[C@H](O[C@@H]7OC[C@@H](O)[C@H](O)[C@H]7O)[C@H]6O[C@@H]6OC[C@@H](O)[C@H](O[C@@H]7OC[C@](O)(CO)[C@H]7O)[C@H]6O)[C@H](O)C[C@@]5(C)[C@]4(C)CC[C@H]3C2(C)C)O[C@H](CO[C@@H]2OC[C@H](O)[C@H](O[C@@H]3OC[C@@H](O)[C@H](O)[C@H]3O)[C@H]2O)[C@@H](O[C@@H]2O[C@H](CO)[C@@H](O)[C@H](O)[C@H]2O)[C@@H]1O | Not Traceable | 1200 | Not Traceable |  | 
C=C[C@](C)(O)CC/C=C(\C)C(=O)O[C@@H]1[C@@H](O)[C@H](O[C@H]2[C@H](O)[C@@H](COC(C)=O)O[C@@H](OC(=O)[C@]34CCC(C)(C)C[C@H]3C3=CC[C@@H]5[C@@]6(C)CC[C@H](O[C@@H]7O[C@H](CO[C@@H]8OC[C@H](O)[C@H](O[C@@H]9OC[C@@H](O)[C@H](O)[C@H]9O)[C@H]8O)[C@@H](O[C@@H]8O[C@H](CO)[C@@H](O)[C@H](O)[C@H]8O)[C@H](O)[C@H]7NC(C)=O)C(C)(C)[C@@H]6CC[C@@]5(C)[C@]3(C)C[C@H]4O)[C@@H]2O[C@@H]2OC[C@@H](O)[C@H](O[C@@H]3OC[C@](O)(CO)[C@H]3O)[C@H]2O)OC[C@H]1O |  | 520 |  | 270 | 490
CC(=O)N[C@H]1[C@H](O[C@H]2CC[C@]3(C)[C@H]4CC=C5[C@@H]6CC(C)(C)CC[C@]6(C(=O)O[C@@H]6O[C@H](COC(C)=O)[C@@H](O)[C@H](O[C@@H]7OC[C@@H](O)[C@H](O)[C@H]7O)[C@H]6O[C@@H]6OC[C@@H](O)[C@H](O[C@@H]7OC[C@](O)(CO)[C@H]7O)[C@H]6O)[C@H](O)C[C@@]5(C)[C@]4(C)CC[C@H]3C2(C)C)O[C@H](CO[C@@H]2OC[C@H](O)[C@H](O[C@@H]3OC[C@H](O)[C@H](O)[C@H]3O)[C@H]2O)[C@@H](O[C@@H]2O[C@H](CO)[C@@H](O)[C@H](O)[C@H]2O)[C@@H]1O | Not Traceable | 3100 | Not Traceable |  | 
C=C[C@](C)(O)CC/C=C(\C)C(=O)O[C@@H]1[C@@H](O)[C@H](O[C@H]2[C@H](O)[C@@H](COC(C)=O)O[C@@H](OC(=O)[C@]34C[C@H](O)C(C)(C)C[C@H]3C3=CC[C@@H]5[C@@]6(C)CC[C@H](O[C@@H]7O[C@H](CO[C@@H]8OC[C@H](O)[C@H](O[C@@H]9OC[C@@H](O)[C@H](O)[C@H]9O)[C@H]8O)[C@@H](O[C@@H]8O[C@H](CO)[C@@H](O)[C@H](O)[C@H]8O)[C@H](O)[C@H]7NC(C)=O)C(C)(C)[C@@H]6CC[C@@]5(C)[C@]3(C)C[C@H]4O)[C@@H]2O[C@@H]2OC[C@@H](O)[C@H](O[C@@H]3OC[C@](O)(CO)[C@H]3O)[C@H]2O)OC[C@H]1O |  | 31 |  | 250 | 100
C=C[C@@](C)(O)CC/C=C(\C)C(=O)O[C@@H]1[C@@H](OC(=O)/C=C/c2ccccc2)[C@H](O[C@H]2[C@H](O)[C@@H](COC(C)=O)O[C@@H](OC(=O)[C@]34C[C@H](O)C(C)(C)C[C@H]3C3=CC[C@@H]5[C@@]6(C)CC[C@H](O[C@@H]7O[C@H](CO[C@@H]8OC[C@H](O)[C@H](O[C@@H]9OC[C@H](O)[C@H](O)[C@H]9O)[C@H]8O)[C@@H](O[C@@H]8O[C@H](CO)[C@@H](O)[C@H](O)[C@H]8O)[C@H](O)[C@H]7NC(C)=O)C(C)(C)[C@@H]6CC[C@@]5(C)[C@]3(C)C[C@H]4O)[C@@H]2O[C@@H]2OC[C@@H](O)[C@H](O[C@@H]3OC[C@](O)(CO)[C@H]3O)[C@H]2O)OC[C@H]1O |  | 3000 |  | 2800 | 2700
CC(=O)N[C@H]1[C@H](O[C@H]2CC[C@]3(C)[C@H]4CC=C5[C@@H]6CC(C)(C)[C@@H](O)C[C@]6(C(=O)O[C@@H]6O[C@H](COC(C)=O)[C@@H](O)[C@H](O[C@@H]7OC[C@@H](O)[C@H](O)[C@H]7O)[C@H]6O[C@@H]6OC[C@@H](O)[C@H](O[C@@H]7OC[C@](O)(CO)[C@H]7O)[C@H]6O)[C@H](O)C[C@@]5(C)[C@]4(C)CC[C@H]3C2(C)C)O[C@H](CO[C@@H]2OC[C@H](O)[C@H](O[C@@H]3OC[C@@H](O)[C@H](O)[C@H]3O)[C@H]2O)[C@@H](O[C@@H]2O[C@H](CO)[C@@H](O)[C@H](O)[C@H]2O)[C@@H]1O |  | 2200 |  | 3900 | 2000
CC(=O)N[C@H]1[C@H](O[C@H]2CC[C@]3(C)[C@H]4CC=C5[C@@H]6CC(C)(C)CC[C@]6(C(=O)O[C@@H]6O[C@H](COC(C)=O)[C@@H](O)[C@H](O[C@@H]7OC[C@@H](O)[C@H](O)[C@H]7OC(=O)/C=C/c7ccccc7)[C@H]6O[C@@H]6OC[C@@H](O)[C@H](O[C@@H]7OC[C@](O)(CO)[C@H]7O)[C@H]6O)[C@H](O)C[C@@]5(C)[C@]4(C)CC[C@H]3C2(C)C)O[C@H](CO[C@@H]2OC[C@H](O)[C@H](O[C@@H]3OC[C@@H](O)[C@H](O)[C@H]3O)[C@H]2O)[C@@H](O[C@@H]2O[C@H](CO)[C@@H](O)[C@H](O)[C@H]2O)[C@@H]1O |  | 980 |  | 560 | 940
